Results as given in ChEMBL document CHEMBL4414638, “Structure-Activity Relationship of Peptide-Conjugated Chloramphenicol for Inhibiting Escherichia coli” (J Med Chem, 2019).
In brackets after ≈: the same amount, converted by molar mass. Activity calls are given as the source filed them. No cut-off for these calls is given here.

Experiments:
Escherichia coli [1] = test: Antibacterial activity against Escherichia coli K-12 assessed as reduction in bacterial growth incubated for 16 hrs; format: functional; conditions: K-12, 16 h
Escherichia coli [2] = test: Antibacterial activity against Escherichia coli K-12 assessed as reduction in bacterial growth incubated for 16 hrs in presence of porcine liver esterase; format: functional; conditions: K-12, 16 h
Escherichia coli [3] = test: Antibacterial activity against Escherichia coli K-12 assessed as reduction in bacterial growth incubated for 16 hrs in absence of porcine liver esterase; format: functional; conditions: K-12, 16 h
[4] = Drug metabolism in Escherichia coli K-12 lysates assessed as esterase-mediated drug hydrolysis at 200 uM incubated up to 24 hrs by HPLC analysis; format: ADME, subcellular, Lysate; conditions: escherichia coli k-12, isolated protein
[5] = Drug metabolism in human HepG2 cells lysates assessed as esterase-mediated drug hydrolysis at 200 uM incubated up to 24 hrs by HPLC analysis; format: ADME, subcellular, Lysate; conditions: hepg2, 24 h
[6] = Drug metabolism in Escherichia coli K-12 lysates assessed as esterase-mediated drug hydrolysis by measuring apparent first-order rate constant at 200 uM incubated up to 24 hrs by HPLC analysis; format: ADME, subcellular, Lysate; conditions: escherichia coli k-12, isolated protein
Escherichia coli [7] = test: Antibacterial activity against ydgR gene deficient Escherichia coli assessed as reduction in bacterial growth at 0.1 to 100 uM incubated for 16 hrs; format: functional, organism-based
Escherichia coli [8] = test: Antibacterial activity against fepA gene deficient Escherichia coli assessed as reduction in bacterial growth at 0.1 to 100 uM incubated for 16 hrs; format: functional, organism-based
Escherichia coli [9] = test: Antibacterial activity against ompF gene deficient Escherichia coli assessed as reduction in bacterial growth at 0.1 to 100 uM incubated for 16 hrs; format: functional, organism-based
Escherichia coli [10] = test: Antibacterial activity against acrA gene deficient Escherichia coli assessed as reduction in bacterial cell viability at 0.1 to 100 uM incubated for 16 hrs relative to control; format: functional
Escherichia coli [11] = test: Antibacterial activity against bioH gene deficient Escherichia coli assessed as reduction in bacterial growth at 0.1 to 100 uM incubated for 16 hrs; format: functional, organism-based
Escherichia coli [12] = test: Antibacterial activity against yjfP gene deficient Escherichia coli assessed as reduction in bacterial growth at 0.1 to 100 uM incubated for 16 hrs; format: functional, organism-based
Escherichia coli [13] = test: Antibacterial activity against frsA gene deficient Escherichia coli assessed as reduction in bacterial growth at 0.1 to 100 uM incubated for 16 hrs; format: functional, organism-based
Escherichia coli [14] = test: Antibacterial activity against ybfF gene deficient Escherichia coli assessed as reduction in bacterial growth at 0.1 to 100 uM incubated for 16 hrs; format: functional, organism-based
Escherichia coli [15] = test: Antibacterial activity against yfbB gene deficient Escherichia coli assessed as reduction in bacterial growth at 0.1 to 100 uM incubated for 16 hrs; format: functional, organism-based
Escherichia coli [16] = test: Antibacterial activity against ypfH gene deficient Escherichia coli assessed as reduction in bacterial growth at 0.1 to 100 uM incubated for 16 hrs; format: functional, organism-based
Escherichia coli [17] = test: Antibacterial activity against yeiG gene deficient Escherichia coli assessed as reduction in bacterial growth at 0.1 to 100 uM incubated for 16 hrs; format: functional, organism-based
Escherichia coli [18] = test: Antibacterial activity against yqiA gene deficient Escherichia coli assessed as reduction in bacterial growth at 0.1 to 100 uM incubated for 16 hrs; format: functional, organism-based
[19] = Drug metabolism in human serum assessed as formation of chloramphenicol at 200 uM at 37 degC after 24 hrs by LC-MS analysis relative to control
[20] = Cytotoxicity in human HS5 cells assessed as reduction in cell viability at 0.5 to 50 uM incubated […] relative to chloramphenicol; format: cell-based
Outline: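 HS-5 cells were exposed for 24 h to conjugates and chloramphenicol at 20, 200 or 2000 μM, or to comparator antibiotics at 0.5, 5 or 50 μM, and cell viability was then read.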

HEK293 [21] = test: Cytotoxicity in human HEK293 cells assessed as reduction in cell viability at 0.5 uM […] relative to chloramphenicol; format: cell-based; conditions: hek293, 0.5 µM
[22] = Cytotoxicity in human HS5 cells assessed as reduction in cell viability at 20 uM to 2 mM incubated up to […]rs relative to chloramphenicol; format: cell-based
HEK293 [23] = test: Cytotoxicity in human HEK293 cells assessed as reduction in cell viability at 20 uM […] relative to chloramphenicol; format: cell-based; conditions: hek293, 20 µM
[24] = Drug metabolism in human serum assessed as formation of chloramphenicol at 200 uM at 37 degC after 2 hrs by LC-MS analysis relative to control

SMILES | MIC (Escherichia coli [1]) | MIC (Escherichia coli [2]) | MIC (Escherichia coli [3]) | Drug metabolism [4] | Drug metabolism [5] | K [6] | Activity (Escherichia coli [7]) | Activity (Escherichia coli [8]) | Activity (Escherichia coli [9]) | Activity (Escherichia coli [10]) | Activity (Escherichia coli [11]) | Activity (Escherichia coli [12]) | Activity (Escherichia coli [13]) | Activity (Escherichia coli [14]) | Activity (Escherichia coli [15]) | Activity (Escherichia coli [16]) | Activity (Escherichia coli [17]) | Activity (Escherichia coli [18]) | Drug metabolism [19] | Activity [20] | further results
NCCCC[C@H](NC(=O)[C@H](CCCCN)NC(=O)CCC(=O)OC[C@@H](NC(=O)C(Cl)Cl)[C@H](O)c1ccc([N+](=O)[O-])cc1)C(=O)O | 200 µM | 200 µM | 200 µM (≈ 136 µg/mL) | Metabolite_Detected | Metabolite_Detected | 0.31 h⁻¹ | Active | Active | Active | 50% | inactive | inactive | inactive | inactive | inactive | inactive | inactive | inactive | Metabolite_Detected |  | 
COc1cc(Cc2cnc(N)nc2N)cc(OC)c1OC [TRIMETHOPRIM] | 1 µg/mL |  |  |  |  |  |  |  |  |  |  |  |  |  |  |  |  |  |  | Non-Toxic | Activity (HEK293 [21]): Toxic
O=C(O)c1cn(C2CC2)c2cc(N3CCNCC3)c(F)cc2c1=O [CIPROFLOXACIN] |  |  |  |  |  |  |  |  |  |  |  |  |  |  |  |  |  |  |  | Non-Toxic | Activity (HEK293 [21]): Toxic
NCCCC[C@@H](NC(=O)[C@@H](CCCCN)NC(=O)CCC(=O)OC[C@@H](NC(=O)C(Cl)Cl)[C@H](O)c1ccc([N+](=O)[O-])cc1)C(=O)O | 200 µM | 100 µM | 200 µM (≈ 136 µg/mL) | Metabolite_Detected | Metabolite_Detected | 0.317 h⁻¹ | Active | Active | Active | 20% | inactive | inactive | inactive | inactive | inactive | inactive | inactive | inactive | Metabolite_Detected |  | 
O=C(O)CNC(=O)[C@@H](CO)NC(=O)CCC(=O)OC[C@@H](NC(=O)C(Cl)Cl)[C@H](O)c1ccc([N+](=O)[O-])cc1 | 40 µM | 40 µM | 40 µM (≈ 22.7 µg/mL) | Metabolite_Detected | Metabolite_Detected | 1.267 h⁻¹ | Active | Active | Active | 40% | inactive | inactive | inactive | inactive | inactive | inactive | inactive | inactive | Metabolite_Detected |  | 
CC[C@H]1OC(=O)[C@H](C)C(=O)[C@H](C)[C@@H](O[C@@H]2O[C@H](C)C[C@H](N(C)C)[C@H]2O)[C@](C)(OC)C[C@@H](C)C(=O)[C@H](C)[C@H]2N(CCCCn3cnc(-c4cccnc4)c3)C(=O)O[C@]12C [TELITHROMYCIN] | 0.6 µg/mL |  |  |  |  |  |  |  |  |  |  |  |  |  |  |  |  |  |  | Non-Toxic | Activity (HEK293 [21]): Toxic
NCCCC[C@H](NC(=O)CNC(=O)CCC(=O)OC[C@@H](NC(=O)C(Cl)Cl)[C@H](O)c1ccc([N+](=O)[O-])cc1)C(=O)O | 20 µM |  |  |  |  |  |  |  |  |  |  |  |  |  |  |  |  |  | Metabolite_Detected |  | Activity [22]: Non-Toxic; Activity (HEK293 [23]): Toxic; Drug metabolism [24]: Metabolite_Detected
O=C(CCC(=O)OC[C@@H](NC(=O)C(Cl)Cl)[C@H](O)c1ccc([N+](=O)[O-])cc1)NCC(=O)NCC(=O)N[C@H](Cc1ccccc1)C(=O)O | 20 µM |  |  |  |  |  |  |  |  |  |  |  |  |  |  |  |  |  | Metabolite_Detected |  | Activity [22]: Non-Toxic; Activity (HEK293 [23]): Toxic; Drug metabolism [24]: Metabolite_Detected
O=C(CCC(=O)OC[C@@H](NC(=O)C(Cl)Cl)[C@H](O)c1ccc([N+](=O)[O-])cc1)NCC(=O)N[C@H](CO)C(=O)O | 20 µM | 20 µM | 20 µM (≈ 11.3 µg/mL) | Metabolite_Detected | Metabolite_Detected | 3.763 h⁻¹ | Active | Active | Active | 30% | inactive | inactive | inactive | inactive | inactive | inactive | inactive | inactive | Metabolite_Detected |  | Activity [22]: Non-Toxic; Activity (HEK293 [23]): Toxic; Drug metabolism [24]: Metabolite_Detected
